According to ChEMBL document CHEMBL1287688 (Bioorg Med Chem, 2010):
Blank lines part the entries; values can stand above or below the compound they belong to.

Experiments:
[1] = Displacement of [3H]di-o-tolylguanidine from sigma2 receptor rat liver membranes after 180 mins scintillation counting; type: cell membranes, Membrane
[2] = target: T1, Glutamate NMDA receptor; GRIN1/GRIN2B (Homo sapiens, UniProt Q05586+Q13224); assay: Displacement of [3H]ifenprodil from human recombinant NR1-1a/NR2B receptor expressed in mouse L(tk-) cells after 120 mins by scintillation counting; type: cell-based
T1 sequence (Q13224 whole entry, other chains not shown): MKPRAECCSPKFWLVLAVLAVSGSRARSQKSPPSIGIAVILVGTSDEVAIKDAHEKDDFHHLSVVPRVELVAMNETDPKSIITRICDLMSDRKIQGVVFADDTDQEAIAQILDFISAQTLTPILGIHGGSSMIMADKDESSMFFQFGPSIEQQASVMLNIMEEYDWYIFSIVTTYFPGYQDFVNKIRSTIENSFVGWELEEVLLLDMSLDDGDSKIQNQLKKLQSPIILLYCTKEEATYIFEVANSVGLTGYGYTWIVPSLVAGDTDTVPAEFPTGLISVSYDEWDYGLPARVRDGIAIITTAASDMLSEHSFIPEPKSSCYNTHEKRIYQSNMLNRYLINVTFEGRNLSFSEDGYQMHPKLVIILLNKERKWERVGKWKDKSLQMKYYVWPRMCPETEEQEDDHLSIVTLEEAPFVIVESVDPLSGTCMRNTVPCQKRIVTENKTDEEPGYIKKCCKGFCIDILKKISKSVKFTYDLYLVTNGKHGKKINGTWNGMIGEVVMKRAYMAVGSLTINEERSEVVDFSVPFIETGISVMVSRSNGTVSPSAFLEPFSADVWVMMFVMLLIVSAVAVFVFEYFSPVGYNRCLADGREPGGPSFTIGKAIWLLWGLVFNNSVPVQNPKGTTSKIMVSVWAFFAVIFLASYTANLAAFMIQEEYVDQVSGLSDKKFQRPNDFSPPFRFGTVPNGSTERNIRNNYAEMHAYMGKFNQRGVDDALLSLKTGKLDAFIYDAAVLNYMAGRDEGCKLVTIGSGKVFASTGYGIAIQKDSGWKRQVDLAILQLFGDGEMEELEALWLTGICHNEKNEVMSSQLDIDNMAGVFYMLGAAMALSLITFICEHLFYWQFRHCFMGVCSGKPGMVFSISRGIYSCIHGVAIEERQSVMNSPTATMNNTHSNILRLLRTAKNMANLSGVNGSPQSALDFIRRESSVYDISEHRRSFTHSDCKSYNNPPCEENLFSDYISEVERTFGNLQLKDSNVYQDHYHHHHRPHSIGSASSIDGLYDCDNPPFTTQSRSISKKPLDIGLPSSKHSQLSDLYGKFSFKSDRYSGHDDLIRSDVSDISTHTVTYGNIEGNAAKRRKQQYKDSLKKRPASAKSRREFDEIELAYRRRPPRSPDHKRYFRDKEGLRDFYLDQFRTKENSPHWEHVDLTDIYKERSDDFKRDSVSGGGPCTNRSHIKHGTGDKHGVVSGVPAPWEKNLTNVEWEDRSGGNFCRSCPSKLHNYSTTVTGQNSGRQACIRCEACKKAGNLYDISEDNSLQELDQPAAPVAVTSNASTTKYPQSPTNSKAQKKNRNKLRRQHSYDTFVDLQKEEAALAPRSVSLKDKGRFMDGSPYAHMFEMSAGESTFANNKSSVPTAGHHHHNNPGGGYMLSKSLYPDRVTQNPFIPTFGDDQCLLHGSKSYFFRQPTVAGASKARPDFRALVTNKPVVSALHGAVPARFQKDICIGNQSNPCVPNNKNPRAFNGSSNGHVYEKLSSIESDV

[3] = target: Sigma non-opioid intracellular receptor 1 (Cavia porcellus, UniProt Q60492); assay: Displacement of [3H](+)-pentazocine from sigma1 receptor guinea pig brain after 180 mins scintillation counting
Sequence of Sigma non-opioid intracellular receptor 1 (Q60492 whole entry): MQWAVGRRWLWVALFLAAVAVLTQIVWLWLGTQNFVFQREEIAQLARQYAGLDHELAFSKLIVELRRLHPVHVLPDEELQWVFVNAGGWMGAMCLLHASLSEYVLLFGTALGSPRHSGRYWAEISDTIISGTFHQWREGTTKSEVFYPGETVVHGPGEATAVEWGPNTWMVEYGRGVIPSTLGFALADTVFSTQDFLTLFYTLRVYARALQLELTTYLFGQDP

[4] = Half life in human liver microsomes; type: ADME, Microsome
How it was run: (§1)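 Test article incubated with liver microsomes prepared from mouse, rat and human; half-life determined.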

[5] = Half life in rat liver microsomes; type: ADME, Microsome; how it was run: as §1
[6] = Half life in mouse liver microsomes; type: ADME, Microsome; how it was run: as §1
[7] = target: T1, Glutamate NMDA receptor; GRIN1/GRIN2B; assay: Antagonist activity at human recombinant NR1-1a/NR2B receptor expressed in mouse L(tk-) cells assessed as inhibition of (S)-glutamate/glycine-stimulated excitotoxicity treated 30 mins before (S)-glutamate/glycine challenge measured after 4 hrs by LDH release assay; type: functional, cell-based
How it was run: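 L13-E6 mouse L(tk-) cells stably expressing NR1-1a/NR2B; compounds (1 nM-10 µM, in DMSO) preincubated 30 min, then (S)-glutamate plus glycine (10 µM each) added, 4 h further incubation. LDH in supernatant measured; 0% = no agonist with 100 µM ketamine, 100% = glutamate/glycine without ketamine. At least three experiments, six replicates per concentration; IC50 calculated from curves.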

[8] = target: T2, Amine oxidase [flavin-containing] A (Homo sapiens, UniProt P21397); assay: Displacement of radiolabeled kynuramine from MAO-A at 1 to 3 uM
T2 sequence (P21397 whole entry): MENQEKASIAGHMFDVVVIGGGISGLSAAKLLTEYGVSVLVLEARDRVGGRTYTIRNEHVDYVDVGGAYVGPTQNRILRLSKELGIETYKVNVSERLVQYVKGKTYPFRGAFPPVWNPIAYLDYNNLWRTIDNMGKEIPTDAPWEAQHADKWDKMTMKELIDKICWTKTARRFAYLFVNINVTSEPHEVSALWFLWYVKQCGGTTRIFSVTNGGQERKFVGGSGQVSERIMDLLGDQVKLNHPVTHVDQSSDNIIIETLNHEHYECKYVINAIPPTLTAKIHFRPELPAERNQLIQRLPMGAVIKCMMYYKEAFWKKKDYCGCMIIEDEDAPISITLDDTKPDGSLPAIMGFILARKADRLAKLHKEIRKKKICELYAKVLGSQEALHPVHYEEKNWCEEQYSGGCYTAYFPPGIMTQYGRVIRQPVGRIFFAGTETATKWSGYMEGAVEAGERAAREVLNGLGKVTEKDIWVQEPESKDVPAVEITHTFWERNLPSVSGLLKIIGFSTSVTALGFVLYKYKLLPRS
How it was run: (§2)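 Broad radioligand competition screen against more than 100 receptors, transporters and enzymes, with test concentrations of 1-3 µM. Targets and radioligands are listed only in supplementary data. hERG IC50 was estimated.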

Mus musculus [9] = assay: Toxicity in mouse assessed as unusual reactions at 1 to 100 mg/kg, ip after 24 hrs; type: organism-based; design: dose 1-100 mg/kg, route intraperitoneal; settings: in vivo
How it was run: (§3)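 Mice (Irwin test) received increasing intraperitoneal doses of 1-100 mg/kg body weight. Behaviour was then observed for 24 h.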

Mus musculus [10] = assay: Toxicity in mouse assessed as diarrhea at 100 mg/kg, ip after 30 mins; type: organism-based; design: dose 100 mg/kg, route intraperitoneal; settings: in vivo, 0.5 h; how it was run: as §3
[11] = target: T3, UDP-glucuronosyltransferase 1A1 (Homo sapiens, UniProt P22309); assay: Displacement of radiolabeled scopoletin from UGT1A1 at 1 to 3 uM; how it was run: as §2
T3 sequence (P22309 whole entry): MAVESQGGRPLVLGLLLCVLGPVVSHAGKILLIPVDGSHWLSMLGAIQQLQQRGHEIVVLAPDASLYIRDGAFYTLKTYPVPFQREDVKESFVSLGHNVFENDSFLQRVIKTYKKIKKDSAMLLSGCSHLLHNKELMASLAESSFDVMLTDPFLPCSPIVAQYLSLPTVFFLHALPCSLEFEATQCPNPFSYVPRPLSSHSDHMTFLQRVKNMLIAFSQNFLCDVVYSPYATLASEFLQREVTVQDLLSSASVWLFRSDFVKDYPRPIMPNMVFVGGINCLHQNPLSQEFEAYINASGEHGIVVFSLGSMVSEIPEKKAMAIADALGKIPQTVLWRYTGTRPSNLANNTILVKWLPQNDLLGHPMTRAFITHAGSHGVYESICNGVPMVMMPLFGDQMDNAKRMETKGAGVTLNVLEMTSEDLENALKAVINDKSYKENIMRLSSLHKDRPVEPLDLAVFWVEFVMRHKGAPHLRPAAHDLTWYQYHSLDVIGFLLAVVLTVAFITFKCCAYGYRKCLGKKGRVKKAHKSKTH

[12] = target: T4, Amine oxidase [flavin-containing] B (Homo sapiens, UniProt P27338); assay: Displacement of radiolabeled kynuramine from MAO-B at 1 to 3 uM; how it was run: as §2
T4 sequence (P27338 whole entry): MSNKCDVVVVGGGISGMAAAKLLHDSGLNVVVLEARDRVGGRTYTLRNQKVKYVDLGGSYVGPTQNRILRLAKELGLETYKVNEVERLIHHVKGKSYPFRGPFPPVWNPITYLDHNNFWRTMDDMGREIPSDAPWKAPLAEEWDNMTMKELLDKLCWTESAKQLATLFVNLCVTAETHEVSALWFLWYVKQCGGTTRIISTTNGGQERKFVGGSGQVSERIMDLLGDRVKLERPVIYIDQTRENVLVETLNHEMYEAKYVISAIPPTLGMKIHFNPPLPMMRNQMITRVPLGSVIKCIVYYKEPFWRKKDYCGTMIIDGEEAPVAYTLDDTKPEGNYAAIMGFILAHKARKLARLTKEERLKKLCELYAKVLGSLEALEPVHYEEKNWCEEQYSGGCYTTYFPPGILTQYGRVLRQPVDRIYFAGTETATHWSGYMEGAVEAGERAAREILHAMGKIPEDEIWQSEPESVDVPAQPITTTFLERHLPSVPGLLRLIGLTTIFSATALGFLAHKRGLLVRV

[13] = Selectivity ratio of Ki for guinea pig sigma1 receptor to Ki for human recombinant NR1a/NR2B receptor

- Ki [1]: 3040 nM
- Ki [2]: 37 nM
Structure (SMILES): O=S(=O)(CCCN1CCc2cc(OCc3ccccc3)ccc2C(O)C1)c1ccccc1 (racemic)

- Ki [1]: 98 nM
- Ki [2]: 204 nM
- Ki [3]: > 1000 nM
Structure (SMILES): O=C(c1ccccc1)N1CCC(N2CCc3cc(O)ccc3C(O)C2)CC1 (racemic)

- half-life [4]: 5 min
- half-life [5]: < 1 min
- half-life [6]: < 5 min
Structure (SMILES): CC(C(O)c1ccc(O)cc1)N1CCC(Cc2ccccc2)CC1 (configuration not stated) [IFENPRODIL]

- Ki [1]: > 1000 nM
- Ki [2]: 644 nM
- Ki [3]: > 1000 nM
Structure (SMILES): CC(C)(C)c1ccc(C(=O)CCCN2CCc3cc(OCc4ccccc4)ccc3C(O)C2)cc1 (racemic)

- Ki [1]: 8.6 nM
- Ki [2]: 3.3 nM
- Ki [3]: 123 nM
Structure (SMILES): Oc1ccc2c(c1)CCN([C@H]1CC[C@@H](c3ccccc3)CC1)CC2O (mixture of isomers)
- IC50 [7]: 12100 nM

- Ki [1]: 2960 nM
- Ki [2]: 377 nM
- Ki [3]: > 1000 nM
Structure (SMILES): CN(Cc1ccccc1)C(=O)CN1CCc2cc(OCc3ccccc3)ccc2C(O)C1 (racemic)

- Ki [1]: 8.9 nM
- Ki [2]: 9 nM
- Ki [3]: 200 nM
Structure (SMILES): Oc1ccc2c(c1)CCN([C@H]1CC[C@H](c3ccccc3)CC1)CC2O (mixture of isomers)

- Ki [1]: > 1000 nM
- Ki [2]: 1000 nM
- Ki [3]: 186 nM
Structure (SMILES): OC1CN(C2COC(c3ccccc3)OC2)CCc2cc(OCc3ccccc3)ccc21 (racemic)

- Ki [1]: > 1000 nM
- Ki [2]: 661 nM
- Ki [3]: > 1000 nM
Structure (SMILES): COc1ccc(C2(CCCN3CCc4cc(OCc5ccccc5)ccc4C(O)C3)OCC(C)(C)CO2)cc1 (racemic)

- Ki [1]: 1050 nM
- Ki [2]: 187 nM
Structure (SMILES): OC1CN(CCCCc2ccccc2)CCc2cc(OCc3ccccc3)ccc21 (racemic)

- Ki [1]: > 1000 nM
- Ki [2]: 388 nM
- Ki [3]: 386 nM
Structure (SMILES): OC1CN([C@H]2CC[C@H](c3ccccc3)CC2)CCc2cc(OCc3ccccc3)ccc21 (some centres not stated)

- Ki [1]: 5.9 nM
- Ki [2]: 20 nM
- Ki [3]: 170 nM
Structure (SMILES): Oc1ccc2c(c1)CCN(CCCOc1ccccc1)CC2O (racemic)

- Ki [1]: 653 nM
- Ki [2]: 41 nM
Structure (SMILES): OC1CN(CCCSc2ccccc2)CCc2cc(OCc3ccccc3)ccc21 (racemic)

- Ki [1]: 945 nM
- Ki [2]: 93 nM
- Ki [3]: 193 nM
Structure (SMILES): OC1CN(CCCOc2ccccc2)CCc2cc(OCc3ccccc3)ccc21 (racemic)

- Ki [1]: 33 nM
- Ki [2]: 36 nM
- Ki [3]: 1050 nM
Structure (SMILES): O=C(CCCN1CCc2cc(O)ccc2C(O)C1)c1ccc(F)cc1 (racemic)

Second part, the compound before the results:

Structure (SMILES): Oc1ccc2c(c1)CCN(C1CCC3(CC1)OCCO3)CC2O (racemic)
- Ki [1]: 658 nM
- Ki [2]: > 1000 nM
- Ki [3]: > 1000 nM

Structure (SMILES): CN(Cc1ccccc1)C(=O)CN1CCc2cc(O)ccc2C(O)C1 (racemic)
- Ki [1]: 1580 nM
- Ki [2]: > 1000 nM

Structure (SMILES): OC1CN(Cc2cccc(-c3ccccc3)c2)CCc2cc(OCc3ccccc3)ccc21 (racemic)
- Ki [1]: > 1000 nM
- Ki [2]: 1210 nM
- Ki [3]: > 1000 nM

Structure (SMILES): O=S(=O)(CCCN1CCc2cc(O)ccc2C(O)C1)c1ccccc1 (racemic)
- Ki [1]: 653 nM
- Ki [2]: > 1000 nM
- Ki [3]: > 1000 nM

Structure (SMILES): O=C(CCCN1CCc2cc(OCc3ccccc3)ccc2C(O)C1)c1ccc(F)cc1 (racemic)
- Ki [1]: 1050 nM
- Ki [2]: 151 nM
- Ki [3]: 293 nM

Structure (SMILES): Oc1ccc2c(c1)CCN(CCCCc1ccccc1)CC2O (racemic)
- Activity [8]: Not Active
- Activity (Mus musculus [9]): Non-toxic
- Activity (Mus musculus [10]): Toxic
- Ki [1]: 18000 nM
- Activity [11]: Not Active
- Ki [2]: 14 nM
- Activity [12]: Not Active
- IC50 [7]: 18.4 nM
- half-life [4]: 21 min
- half-life [5]: < 3 min
- half-life [6]: 28 min

Structure (SMILES): OC1CN(C2CCC3(CC2)OCCO3)CCc2cc(OCc3ccccc3)ccc21 (racemic)
- Ki [1]: 753 nM
- Ki [2]: 1120 nM

Structure (SMILES): OC1CN(Cc2ccc(N3CCCCC3)cc2)CCc2cc(OCc3ccccc3)ccc21 (racemic)
- Ki [1]: 6430 nM
- Ki [2]: 1310 nM
- Ki [3]: 604 nM

Structure (SMILES): CC1(C)COC(CCCN2CCc3cc(OCc4ccccc4)ccc3C(O)C2)(c2ccc(F)cc2)OC1 (racemic)
- Ki [1]: > 1000 nM
- Ki [2]: 1420 nM
- Ki [3]: > 1000 nM

Structure (SMILES): CC1(C)COC(CCCN2CCc3cc(OCc4ccccc4)ccc3C(O)C2)(c2ccc(C(C)(C)C)cc2)OC1 (racemic)
- Ki [1]: 900 nM
- Ki [2]: > 1000 nM
- Ki [3]: > 1000 nM

Structure (SMILES): OC(CN1CCC(Cc2ccc(F)cc2)CC1)c1ccc(Cl)cc1 (configuration not stated) [ELIPRODIL]
- Ki [2]: 13 nM

Structure (SMILES): O=C(c1ccccc1)N1CCC(N2CCc3cc(OCc4ccccc4)ccc3C(O)C2)CC1 (racemic)
- Ki [1]: > 1000 nM
- Ki [2]: > 1000 nM
- Ki [3]: > 1000 nM

Structure (SMILES): COc1ccc2c(c1)CCN(CCCCc1ccccc1)CC2O (configuration not stated)
- Ki [1]: 554 nM
- Ki [2]: 5.4 nM
- IC50 [7]: 360 nM

Structure (SMILES): Oc1ccc2c(c1)CCN([C@H]1CO[C@H](c3ccccc3)OC1)CC2O (mixture of isomers)
- Ki [1]: > 1000 nM
- Ki [2]: > 1000 nM
- Ki [3]: > 1000 nM

Structure (SMILES): OC1CN([C@H]2CC[C@@H](c3ccccc3)CC2)CCc2cc(OCc3ccccc3)ccc21 (some centres not stated)
- Ki [1]: 311 nM
- Ratio Ki [13]: 14
- Ki [2]: 139 nM
- Ki [3]: 10 nM

Structure (SMILES): COc1ccc(C(=O)CCCN2CCc3cc(OCc4ccccc4)ccc3C(O)C2)cc1 (racemic)
- Ki [1]: 4500 nM
- Ki [2]: > 1000 nM
- Ki [3]: > 1000 nM
